Experimental data from ChEMBL document CHEMBL1208661, “Synthesis, characterization, in vitro and molecular docking studies of new 2,5-dichloro thienyl substituted thiazole derivatives for antimicrobial properties” (2010).
The source made the active and inactive calls.

How the values were obtained:
Talaromyces marneffei [1] = test: Antifungal activity against recultured Penicillium marneffei after 3 to 4 days by serial plate dilution method; assay type: functional
Outline: (§1)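 Sabouraud agar was used (peptone, D-glucose and agar in water, pH 5.7). Plates were lawned with a saline spore suspension and dried at 37 °C for 1 h. Wells were punched in the agar and filled with compound in DMSO, with a DMSO solvent control. Plates were run in triplicate at 37 °C for 3–4 days.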

[2] = system: Trichophyton mentagrophytes; test: Antifungal activity against recultured Trichophyton mentagrophytes after 3 to 4 days by serial plate dilution method; assay type: functional; outline: as §1
Aspergillus fumigatus [3] = test: Antifungal activity against Aspergillus fumigatus NCIM 902 after 3 to 4 days by serial plate dilution method; assay type: functional; outline: as §1
Aspergillus flavus [4] = test: Antifungal activity against Aspergillus flavus NCIM 524 after 3 to 4 days by serial plate dilution method; assay type: functional; outline: as §1
Klebsiella pneumoniae = test: Antibacterial activity against Klebsiella pneumoniae after 24 hrs by disc diffusion method; assay type: functional
Outline: (§2)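 Paper discs (6.25 mm, Whatman No. 1) were dry-heat sterilized at 140 °C for 1 h. Test compounds were made up at different concentrations in dimethylformamide and loaded onto batches of 100 discs, using 1 ml holding 100 times the per-disc amount. Discs were placed in triplicate on nutrient agar seeded with fresh bacteria.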

Escherichia coli = test: Antibacterial activity against Escherichia coli after 24 hrs by disc diffusion method; assay type: functional; outline: as §2
Staphylococcus aureus = test: Antibacterial activity against Staphylococcus aureus Smith after 24 hrs by disc diffusion method; assay type: functional; outline: as §2
Pseudomonas aeruginosa = test: Antibacterial activity against Pseudomonas aeruginosa after 24 hrs by disc diffusion method; assay type: functional; outline: as §2
Aspergillus fumigatus [5] = test: Antifungal activity against Aspergillus fumigatus NCIM 902 at 10 ug/ml after 3 to 4 days by serial plate dilution method; assay type: functional, organism-based; outline: as §1
[6] = system: Trichophyton mentagrophytes; test: Antifungal activity against recultured Trichophyton mentagrophytes at 10 ug/ml after 3 to 4 days by serial plate dilution method; assay type: functional, organism-based; outline: as §1
Aspergillus flavus [7] = test: Antifungal activity against Aspergillus flavus NCIM 524 at 10 ug/ml after 3 to 4 days by serial plate dilution method; assay type: functional, organism-based; outline: as §1
Talaromyces marneffei [8] = test: Antifungal activity against recultured Penicillium marneffei at 10 ug/ml after 3 to 4 days by serial plate dilution method; assay type: functional, organism-based; outline: as §1

Measured: MIC

C[C@@H]1[C@H](O)[C@@H](C)/C=C/C=C/C=C/C=C/C=C/C=C/C=C/[C@H](O[C@@H]2O[C@H](C)[C@@H](O)[C@H](N)[C@@H]2O)C[C@@H]2O[C@](O)(C[C@@H](O)C[C@@H](O)[C@H](O)CC[C@@H](O)C[C@@H](O)CC(=O)O[C@H]1C)C[C@H](O)[C@H]2C(=O)O [AMPHOTERICIN B]
< 6.25 µg/mL: Talaromyces marneffei [1] | [2] | Aspergillus fumigatus [3] | Aspergillus flavus [4]

CC1(C)S[C@@H]2[C@H](NC(=O)[C@H](N)c3ccccc3)C(=O)N2[C@H]1C(=O)O [AMPICILLIN]
< 6.25 µg/mL: Klebsiella pneumoniae | Escherichia coli | Staphylococcus aureus | Pseudomonas aeruginosa

COc1ccccc1-c1nc(-c2cc(Cl)sc2Cl)cs1
100 µg/mL: Klebsiella pneumoniae | Aspergillus flavus [4]
12.5 µg/mL: Talaromyces marneffei [1] | [2] | Pseudomonas aeruginosa
6.25 µg/mL: Escherichia coli | Staphylococcus aureus
inactive: Aspergillus fumigatus [5]

Clc1cc(-c2csc(-c3cccnc3)n2)c(Cl)s1
100 µg/mL: Staphylococcus aureus | Pseudomonas aeruginosa
inactive: Klebsiella pneumoniae | [6] | Aspergillus flavus [7] | Escherichia coli | Talaromyces marneffei [8] | Aspergillus fumigatus [5]

Clc1cc(-c2csc(-c3cccc4cccnc34)n2)c(Cl)s1
12.5 µg/mL: Escherichia coli | Aspergillus fumigatus [3] | Pseudomonas aeruginosa
6.25 µg/mL: Talaromyces marneffei [1] | Klebsiella pneumoniae | [2] | Staphylococcus aureus | Aspergillus flavus [4]

Fc1ccccc1-c1nc(-c2cc(Cl)sc2Cl)cs1
100 µg/mL: Staphylococcus aureus
not listed: Talaromyces marneffei [1] | [2] | Aspergillus fumigatus [3] | Aspergillus flavus [4]
inactive: all other assays above

Nc1nc(-c2cc(Cl)sc2Cl)cs1
6.25 µg/mL: Escherichia coli | Aspergillus fumigatus [3] | Staphylococcus aureus | Aspergillus flavus [4]
12.5 µg/mL: Talaromyces marneffei [1] | Klebsiella pneumoniae | [2] | Pseudomonas aeruginosa
